Compounds with a hit are over-represented: about 1.2% of the library has one in this group of screens.
CaV13 ICDI inh – Primary screen for inhibitors of IQ motif and Ca2+-dependent inactivation inhibitor domain binding in CACNA1D, Förster resonance energy transfer in living cells, …; HEK cells, CFP/YFP FRET ICDI-IQ, plate reader, 10 min; percent FRET-ratio fall versus neutral wells; inhibition, % at 12.3 µM; hit rate 0.098% among 340,000; AID 743397;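 active = mean replicate inhibition of at least 30% and at least 1% of replicates passing that level; inconclusive = only one of the two criteria is met; inactive = neither criterion is met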;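 also: 0% = median of the neutral control wells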
Runt-SMMHC FRET – inhibitors of human RUNX1 Runt domain binding to CBFb-SMMHC. Q01196+Q13951. Cerulean-Runt/Venus-CBFb-SMMHC FRET ratio 530/480, 1 h. hit rate 0.74% among 220,000. inhibition, % at 20 µM;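 active = mean inhibition across duplicate retests at 20 µM reaching about 50%, limit read from the data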;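 also: 0% = DMSO wells and 100% = wells with excess untagged CBFb-SMMHC; inhibitors lower the FRET ratio by blocking Runt binding to CBFb-SMMHC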
Target sequence (Q01196 whole entry, looked up, the tested form may be a part): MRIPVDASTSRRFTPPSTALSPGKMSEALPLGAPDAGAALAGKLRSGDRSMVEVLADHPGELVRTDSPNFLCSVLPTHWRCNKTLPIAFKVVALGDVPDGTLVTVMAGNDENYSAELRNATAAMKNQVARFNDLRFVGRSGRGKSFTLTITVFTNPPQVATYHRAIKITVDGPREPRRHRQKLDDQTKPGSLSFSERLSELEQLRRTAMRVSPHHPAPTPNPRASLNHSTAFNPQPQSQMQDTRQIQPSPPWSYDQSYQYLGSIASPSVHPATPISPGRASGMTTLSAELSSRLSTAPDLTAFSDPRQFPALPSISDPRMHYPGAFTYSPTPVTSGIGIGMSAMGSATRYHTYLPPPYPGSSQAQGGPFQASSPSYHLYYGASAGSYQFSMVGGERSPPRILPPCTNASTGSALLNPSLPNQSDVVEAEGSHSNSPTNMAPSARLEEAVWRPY
Target sequence (Q13951 whole entry, looked up, the tested form may be a part): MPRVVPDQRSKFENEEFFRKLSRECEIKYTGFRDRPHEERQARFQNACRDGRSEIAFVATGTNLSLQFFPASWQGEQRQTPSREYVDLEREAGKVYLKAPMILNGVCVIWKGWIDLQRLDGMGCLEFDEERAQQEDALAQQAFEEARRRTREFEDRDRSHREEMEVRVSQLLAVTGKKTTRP
RanGTP-Impb inh – inhibitors of RanGTP-importin-beta interaction, primary screen, biochemical, FRET, CFP-Ran, YFP-importin-beta, homogeneous; cell-free CFP-Ran/YFP-importin-beta FRET ratio; inhibition, % (concentration not given with the values); hit rate 1.1% among 300,000; AID 2216;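 active = more than half of the replicate wells show a fall in the fluorescence ratio signal beyond about 16%, limit read from the data, passing the limit was not always enough; inconclusive = exactly half of the replicate wells pass the set limit; inactive = fewer than half of replicates pass the limit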;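 also: 0% = DMSO wells and 100% = Ran loaded with GDP instead of GTP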
Runt-CBFb FRET – blocks binding of human RUNX1 Runt domain to CBFb; Cerulean-Runt/Venus-CBFb FRET ratio 530/480, 1 h; inhibition, % at 20 µM; hit rate 0.46% among 220,000; AID 1496;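 active = inhibition over about 50% at 20 µM in the single-dose screen, limit read from the data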;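 also: 0% = DMSO wells and 100% = excess unlabeled CBFb competitor control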
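System: Cerulean-labeled Runt domain protein | Quantity: 100 nM of each labeled protein | Schedule: 1 h compound exposure, room temperature | Detection: Fluorescence energy transfer, 422 nm excitation, 530/480 nm emission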
The depositor's hits bear a star; ? = inconclusive; / = not tested or not shown.

SMILES | CaV13 ICDI inh | Runt-SMMHC FRET | RanGTP-Impb inh | Runt-CBFb FRET
CCCc1cc(C(=O)NNC(=S)Nc2cccc(C)c2)cs1 | -4 | 4 | 3 | 8
C[C@@H]1CN([C@@H](C)CO)C(=O)CCCn2cc(nn2)CO[C@H]1CN(C)C(=O)Nc1cccc(Oc2ccccn2)c1 | -4 | / | / | /
CCCCc1c(-c2ccccc2OC)ncn1Cc1ccc(Cl)cc1Cl | -10 | / | / | /
CCN(CC)Cc1c(C(=O)N/N=C(\C)c2ccncc2)nnn1-c1nonc1N | -9 | / | -4 | /
Cc1c(O)ccc2c(CC(=O)N[C@@H](Cc3c[nH]c4ccccc34)C(=O)O)cc(=O)oc12 | -3 | / | 21* | /
Cc1cc(C)n(C(=O)N(c2ccccc2)c2ccccc2)n1 | -3 | / | -1 | /
COc1ccc(-c2csc(C(C)(O)c3ccncc3)n2)cc1OC (centres undefined) | -10 | / | / | /
Cc1onc(-c2ccccc2)c1C(=O)/C=C/N(C)C | -5 | -1 | 17* | 0
O=c1cc(N2CCN(c3ccccc3F)CC2)[nH]c(=O)n1-c1ccc(Br)cc1 | -5 | 3 | 8 | /
CCC(CO)[n+]1c(C)cc(/C=C2\Sc3ccccc3N2Cc2ccccc2)cc1C (centres undefined) | 1 | 64* | / | 43
COc1ccc2nc3sc(C(=O)NCc4cccs4)c(N)c3cc2c1 | -7 | 22 | -10 | 12
COCCNC(=O)c1c(N)n(/N=C/c2ccc(F)cc2)c2nc3ccccc3nc12 | -21 | 25 | ? | -4
COc1ccccc1NS(=O)(=O)c1cccc(C(=O)NCC(c2cccs2)N(C)C)c1 (centres undefined) | -6 | / | / | /
N=c1c(S(=O)(=O)c2ccccc2)cc2c(=O)n3ccccc3nc2n1Cc1ccco1 | / | / | 85* | 12
CCOC(=O)C(CC)n1nc(C)n2c(cc3occc32)c1=O (centres undefined) | -4 | -1 | -3 | 0
CC(C)OCCCn1c(=NC(=O)c2cccs2)c(C#N)cc2c(=O)n3ccccc3nc21 | 15 | 81* | 103* | 77*
CC(=O)N1CCc2c(sc(NC(=O)c3ccc([N+](=O)[O-])o3)c2C#N)C1 | -4 | -8 | -2 | 2
Oc1c(C=NCc2ccccc2)sc2ccccc12 | -4 | 64* | ? | 20
O=C(CCS(=O)(=O)Cc1ccccc1F)NCc1ccccc1Cl | 0 | 2 | 4 | 0
CC(c1nc2ccccc2c(=O)[nH]1)N(C)c1ccc2ccccc2c1 (centres undefined) | -5 | 3 | 96* | 2
Cc1cc(-n2c(=O)c(C#N)cc3c(=O)n4ccccc4nc32)no1 | 33* | 65* | 161* | 12
Cc1cc(C)n(-c2nc3ccccc3nc2Nc2ccc3[nH]c(=O)[nH]c3c2)n1 | -10 | -8 | 32* | -3
CCN(CC)CCCNc1nc2cc(OC)c(OC)cc2c2nc(-c3ccccc3)nn12 | -5 | 1 | 50* | 1
CCCc1cc(=O)oc2c3c(c(Cl)cc12)OCN(CCCO)C3 | / | / | 62* | /
CSc1n[nH]c2nc3c(c(=O)n12)C1(CCCC1)Cc1ccccc1-3 | -3 | 50 | 14 | 22
SMILES | CaV13 ICDI inh | Runt-SMMHC FRET | RanGTP-Impb inh | Runt-CBFb FRET
N#C/C(=C/Nc1ccccc1F)S(=O)(=O)c1ccc(Cl)cc1 | -20 | / | -1 | /
COc1cc(NC(=O)CNc2ccc(Cl)c(S(=O)(=O)N3CCOCC3)c2)cc(OC)c1 | -4 | / | / | /
COCCCNC(=O)C(C#N)c1nc2ccccc2nc1N1CCCC1 (centres undefined) | -5 | / | 54* | /
COc1ccc(N=c2oc3cc(O)ccc3cc2C(=O)Nc2ccccn2)cc1OC | 5 | 92* | 5 | 55*
CCCCC1OC23CCCCC2C(C#N)(C(=N)O3)C1(C#N)C#N (centres undefined) | -7 | 32 | 24* | 19
Cc1ccc(NC(=S)N2CCN(Cc3ccccc3)CC2)cc1 | 0 | 2 | 0 | -2
CCc1cccc(NC(=O)CN(C)S(=O)(=O)c2cnc[nH]2)c1 | / | -3 | 3 | -1
O=C(NNC(=S)Nc1ccccc1)C1CC1 | -9 | -3 | -3 | 1
CC1CN(c2cc(=O)n(-c3ccccc3)c(=O)[nH]2)CC(C)O1 (centres undefined) | -3 | -4 | 13 | 4
O=C(NCc1ccccc1)[C@H]1CCCN1C(=O)[C@H]1CCCN1C(=O)c1ccc(F)c(C(F)(F)F)c1 | -8 | / | / | /
CC(=O)c1cc2ccc(O)cc2oc1=O | 33* | 81* | 148* | 10
C=CCn1c(NC(=O)c2ccc(Br)o2)c(S(=O)(=O)c2ccccc2)c2nc3ccccc3nc21 | -5 | 35 | 45* | 8
Cc1ccc(NC(=O)CSCC(=O)N(C)CC(=O)Nc2ccccc2C(F)(F)F)cc1 | -5 | / | / | /
COc1ccc(-c2cc(C(F)(F)F)c3c(n2)sc2c(O)cc(=O)[nH]c23)c(OC)c1 | -16 | -115 | -42 | -12
COc1ccc2cc(C#N)c(N3CCOCC3)nc2c1 | -6 | / | 2 | /
CCOCCCn1c(=NC(C)=O)c(C#N)cc2c(=O)n3cccc(C)c3nc21 | -1 | 88* | 123* | 59*
CN(C(=O)OC(C)(C)C)[C@H](Cc1ccccc1)C(=O)N[C@H]1CCCCNC1=O | -4 | / | / | /
CSc1ccc(/C=C(\C(=O)O)c2ccc(S(=O)(=O)N3CCCCC3)s2)cc1 | -8 | 26 | 45* | 9
CCCCn1c(N)c(NCC)c(=O)[nH]c1=O | -5 | 70* | / | 24
C[C@H](CO)N1C[C@H](C)[C@H](CN(C)S(=O)(=O)c2cccs2)Oc2ccc(NC(=O)Nc3ccc4c(c3)OCO4)cc2CC1=O | -6 | / | / | /
Cc1ccc(-n2nc(C)c(NS(=O)(=O)c3ccccc3)c2C)cc1C | -8 | 2 | 36* | -1
O=C(Cn1nc(C(F)(F)F)c2c1CCCC2)NCc1ccco1 | -4 | 2 | -4 | -1
CSC(=S)N/N=C/c1ccc(N(C)C)cc1 | 2 | 52* | 1 | 18
Nc1c(C(=O)NCc2ccco2)c2nc3ccccc3nc2n1CCc1ccccc1 | ? | 76* | 56* | 38
COc1ccc(N2CSC3=C(C#N)C(c4ccc(OC)c(OC)c4)CC(=O)N3C2)c(OC)c1 (centres undefined) | -11 | 31 | 3 | 23
COC(=O)C1CCN(c2cc(=O)n(C3CCCCC3)c(=O)[nH]2)CC1 | / | 0 | 63* | 0

Screening data deposited in PubChem by several laboratories.
